ChEMBL document CHEMBL5380865, “Linearization of the Brevicidine and Laterocidine Lipopeptides Yields Analogues That Retain Full Antibacterial Activity” (J Med Chem, 2023)
Values after ≈ are worked out from the molar mass of the structure shown. Where a SMILES comes first, the peptide text is derived from it. Bridges are numbered along the chain shown (N, C = ends). [ ]: non-standard residue; d: D form. The star is where a group is joined. ξ: configuration not given here. Octanoyl(7-Me) = CC(C)CCCCCC(=O)*; Hexanoyl(4ξ-Me) = CCC(C)CCC(=O)*; dOrn = NCCC[C@@H](N)C(=O)O; Orn = NCCC[C@H](N)C(=O)O; Dap = NC[C@H](N)C(=O)O; Alloc = C=CCOC(=O)*; OAll = C=CCO*

Test system: Escherichia coli
Experiment: Antibacterial activity Escherichia coli ATCC 25922 assessed as inhibition of visible bacterial growth incubated for 18 hrs by microbroth dilution assay
Assay type: functional
Conditions: not given
How it was run: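 CLSI broth microdilution. Strains streaked from glycerol stocks onto blood agar (16 h, 37 °C); single colonies grown in TSB at 37 °C, 220 rpm, to OD600 about 0.5. Diluted in MHB to 2 × 10^5 CFU/mL and mixed 1:1 with compounds serially diluted in MHB from DMSO stocks (colistin from water stocks), polypropylene plates. Sealed, 18 h at 37 °C, 600 rpm. MIC taken as lowest concentration preventing visible growth, three technical replicates.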

MIC [µg/mL] | Structure (SMILES)
> 32 | CC(C)CCCCCC(=O)N[C@H](CO)C(=O)N[C@H](Cc1ccc(O)cc1)C(=O)N[C@H](Cc1c[nH]c2ccccc12)C(=O)N[C@H](CCCN)C(=O)N[C@@H](CCCN)C(=O)NCC(=O)N[C@H](CCCN)C(=O)N[C@@H](Cc1c[nH]c2ccccc12)C(=O)N[C@H](C(N)=O)[C@@H](C)O ({Octanoyl(7-Me)}-[dS][dY][dW][dOrn][Orn]G[dOrn]WT-NH2)
4 (≈ 2.45 µM) | CC[C@H](C)[C@H](NC(=O)[C@@H](NC(=O)[C@H](Cc1c[nH]c2ccccc12)NC(=O)[C@@H](CCCN)NC(=O)[C@H](C)NC(=O)[C@H](CCCN)NC(=O)[C@@H](CCCN)NC(=O)[C@@H](Cc1c[nH]c2ccccc12)NC(=O)[C@@H](Cc1ccc(O)cc1)NC(=O)[C@@H](CO)NC(=O)CCCCCC(C)C)[C@@H](C)O)C(=O)N[C@@H](CC(N)=O)C(=O)NCC(=O)NCC(N)=O ({Octanoyl(7-Me)}-[dS][dY][dW][dOrn][Orn]A[dOrn]WTINGG-NH2)

Test system: not listed separately
Experiment: Hemolytic activity in sheep red blood cell assessed as hemolysis at 1 to 128 ug/ml incubated for 1 hrs relative to control
Assay type: toxicity, cell-based, Ovis aries, Erythrocyte
Conditions: sheep red blood cells (erythrocytes), at 1 to 128 µg/mL, dose 1-128 µg/ml, read-out: Activity
How it was run: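 Defibrinated sheep erythrocytes washed five times in PBS with 0.002% Tween20 and normalized so the Triton control reads 2.5–3.0 at 415 nm. Mixed 1:1 with compound serial dilutions (128–1 μg/mL) and incubated 1 h at 37 °C, 500 rpm. Supernatant A415 is background-corrected with buffer and expressed as percent of 0.1% Triton X-100 (final). Run in triplicate.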

Structure (SMILES) | hemolysis at 1 h [%]
CC[C@H](C)[C@H](NC(=O)[C@H](CC(C)C)NC(=O)[C@H](Cc1c[nH]c2ccccc12)NC(=O)[C@@H](CCCN)NC(=O)CNC(=O)[C@H](CCCN)NC(=O)[C@@H](CCCN)NC(=O)[C@@H](Cc1c[nH]c2ccccc12)NC(=O)[C@@H](Cc1ccc(O)cc1)NC(=O)[C@@H](CO)NC(=O)CCCCCC(C)C)C(=O)N[C@@H](CC(N)=O)C(=O)NCC(=O)NCC(N)=O ({Octanoyl(7-Me)}-[dS][dY][dW][dOrn][Orn]G[dOrn]WLINGG-NH2) | < 0.1
CCC(C)CCC(=O)N[C@H](CC(N)=O)C(=O)N[C@H](Cc1ccc(O)cc1)C(=O)N[C@H](Cc1c[nH]c2ccccc12)C(=O)N[C@H](CCCN)C(=O)N[C@@H](CCCN)C(=O)NCC(=O)N[C@H](CCCN)C(=O)N[C@@H](Cc1c[nH]c2ccccc12)C(N)=O (stereo not given in full) ({Hexanoyl(4ξ-Me)}-[dN][dY][dW][dOrn][Orn]G[dOrn]W-NH2) | < 0.1
C=CCOC(=O)NC[C@H](NC(=O)[C@H](Cc1c[nH]c2ccccc12)NC(=O)[C@@H](CCCN)NC(=O)CNC(=O)[C@H](CCCN)NC(=O)[C@@H](CCCN)NC(=O)[C@@H](Cc1c[nH]c2ccccc12)NC(=O)[C@@H](Cc1ccc(O)cc1)NC(=O)[C@@H](CO)NC(=O)CCCCCC(C)C)C(=O)N[C@H](C(=O)N[C@@H](CC(N)=O)C(=O)NCC(=O)NCC(N)=O)[C@@H](C)CC ({Octanoyl(7-Me)}-[dS][dY][dW][dOrn][Orn]G[dOrn]W[Dap](Alloc)INGG-NH2) | < 0.1
CCC(C)CCC(=O)N[C@H](CC(N)=O)C(=O)N[C@H](Cc1ccc(O)cc1)C(=O)N[C@H](Cc1c[nH]c2ccccc12)C(=O)N[C@H](CCCN)C(=O)N[C@@H](CCCN)C(=O)NCC(=O)N[C@H](CCCN)C(=O)N[C@@H](Cc1c[nH]c2ccccc12)C(=O)N[C@H](C(N)=O)[C@@H](C)O (stereo not given in full) ({Hexanoyl(4ξ-Me)}-[dN][dY][dW][dOrn][Orn]G[dOrn]WT-NH2) | < 0.1
CCC(C)CCC(=O)N[C@H](CC(N)=O)C(=O)N[C@H](Cc1ccc(O)cc1)C(=O)N[C@H](Cc1c[nH]c2ccccc12)C(=O)N[C@H](CCCN)C(=O)N[C@@H](CCCN)C(=O)NCC(=O)N[C@H](CCCN)C(=O)N[C@@H](Cc1c[nH]c2ccccc12)C(=O)N[C@@H]1C(=O)N[C@@H]([C@@H](C)CC)C(=O)NCC(=O)N[C@@H](CO)C(=O)O[C@@H]1C (stereo not given in full) ({Hexanoyl(4ξ-Me)}-[dN][dY][dW][dOrn][Orn]G[dOrn]WTIGS; ester 9-C) | < 0.1
CC[C@H](C)[C@H](NC(=O)[C@@H](NC(=O)[C@H](Cc1c[nH]c2ccccc12)NC(=O)[C@@H](CCCN)NC(=O)CNC(=O)[C@H](CCCN)NC(=O)[C@@H](CCCN)NC(=O)[C@@H](Cc1c[nH]c2ccccc12)NC(=O)[C@@H](Cc1ccc(O)cc1)NC(=O)[C@@H](CO)NC(=O)CCCCCC(C)C)[C@@H](C)O)C(=O)N[C@@H](CC(N)=O)C(=O)NCC(N)=O ({Octanoyl(7-Me)}-[dS][dY][dW][dOrn][Orn]G[dOrn]WTING-NH2) | < 0.1
CC[C@H](C)[C@H](NC(=O)[C@H](CO)NC(=O)[C@H](Cc1c[nH]c2ccccc12)NC(=O)[C@@H](CCCN)NC(=O)CNC(=O)[C@H](CCCN)NC(=O)[C@@H](CCCN)NC(=O)[C@@H](Cc1c[nH]c2ccccc12)NC(=O)[C@@H](Cc1ccc(O)cc1)NC(=O)[C@@H](CO)NC(=O)CCCCCC(C)C)C(=O)N[C@@H](CC(N)=O)C(=O)NCC(=O)NCC(N)=O ({Octanoyl(7-Me)}-[dS][dY][dW][dOrn][Orn]G[dOrn]WSINGG-NH2) | < 0.1
CC(C)CCCCCC(=O)N[C@H](CO)C(=O)N[C@H](Cc1ccc(O)cc1)C(=O)N[C@H](Cc1c[nH]c2ccccc12)C(=O)N[C@H](CCCN)C(=O)N[C@@H](CCCN)C(=O)NCC(=O)N[C@H](CCCN)C(=O)N[C@@H](Cc1c[nH]c2ccccc12)C(=O)N[C@H](C(N)=O)[C@@H](C)O ({Octanoyl(7-Me)}-[dS][dY][dW][dOrn][Orn]G[dOrn]WT-NH2) | < 0.1
C=CCOC(=O)CC[C@H](NC(=O)[C@H](Cc1c[nH]c2ccccc12)NC(=O)[C@@H](CCCN)NC(=O)CNC(=O)[C@H](CCCN)NC(=O)[C@@H](CCCN)NC(=O)[C@@H](Cc1c[nH]c2ccccc12)NC(=O)[C@@H](Cc1ccc(O)cc1)NC(=O)[C@@H](CO)NC(=O)CCCCCC(C)C)C(=O)N[C@H](C(=O)N[C@@H](CC(N)=O)C(=O)NCC(=O)NCC(N)=O)[C@@H](C)CC ({Octanoyl(7-Me)}-[dS][dY][dW][dOrn][Orn]G[dOrn]WE(OAll)INGG-NH2) | < 0.1
CCC(C)CCC(=O)N[C@H](CC(N)=O)C(=O)N[C@H](Cc1ccc(O)cc1)C(=O)N[C@H](Cc1c[nH]c2ccccc12)C(=O)N[C@H](CCCN)C(=O)N[C@@H](CCCN)C(=O)NCC(=O)N[C@H](CCCN)C(=O)N[C@@H](Cc1c[nH]c2ccccc12)C(=O)N[C@H](C(=O)N[C@H](C(=O)NCC(=O)N[C@@H](CO)C(N)=O)[C@@H](C)CC)[C@@H](C)O (stereo not given in full) ({Hexanoyl(4ξ-Me)}-[dN][dY][dW][dOrn][Orn]G[dOrn]WTIGS-NH2) | < 0.1
C=CCOC(=O)NC[C@H](NC(=O)[C@H](Cc1c[nH]c2ccccc12)NC(=O)[C@@H](CCCN)NC(=O)CNC(=O)[C@H](CCCN)NC(=O)[C@@H](CCCN)NC(=O)[C@@H](Cc1c[nH]c2ccccc12)NC(=O)[C@@H](Cc1ccc(O)cc1)NC(=O)[C@@H](CC(N)=O)NC(=O)CCC(C)CC)C(=O)N[C@H](C(=O)NCC(N)=O)[C@@H](C)CC (stereo not given in full) ({Hexanoyl(4ξ-Me)}-[dN][dY][dW][dOrn][Orn]G[dOrn]W[Dap](Alloc)IG-NH2) | < 0.1
CC(C)CCCCCC(=O)N[C@H](CO)C(=O)N[C@H](Cc1ccc(O)cc1)C(=O)N[C@H](Cc1c[nH]c2ccccc12)C(=O)N[C@H](CCCN)C(=O)N[C@@H](CCCN)C(=O)NCC(=O)N[C@H](CCCN)C(=O)N[C@@H](Cc1c[nH]c2ccccc12)C(N)=O ({Octanoyl(7-Me)}-[dS][dY][dW][dOrn][Orn]G[dOrn]W-NH2) | < 0.1
CCC(C)CCC(=O)N[C@H](CC(N)=O)C(=O)N[C@H](Cc1ccc(O)cc1)C(=O)N[C@H](Cc1c[nH]c2ccccc12)C(=O)N[C@H](CCCN)C(=O)N[C@@H](CCCN)C(=O)NCC(=O)N[C@H](CCCN)C(=O)N[C@@H](Cc1c[nH]c2ccccc12)C(=O)N[C@H](C(=O)N[C@H](C(N)=O)[C@@H](C)CC)[C@@H](C)O (stereo not given in full) ({Hexanoyl(4ξ-Me)}-[dN][dY][dW][dOrn][Orn]G[dOrn]WTI-NH2) | < 0.1
CCC(C)CCC(=O)N[C@H](CC(N)=O)C(=O)N[C@H](Cc1ccc(O)cc1)C(=O)N[C@H](Cc1c[nH]c2ccccc12)C(=O)N[C@H](CCCN)C(=O)N[C@@H](CCCN)C(=O)NCC(=O)N[C@H](CCCN)C(=O)N[C@@H](Cc1c[nH]c2ccccc12)C(=O)N[C@H](C(=O)N[C@H](C(=O)NCC(=O)N[C@@H](CO)C(=O)O)[C@@H](C)CC)[C@@H](C)O (stereo not given in full) ({Hexanoyl(4ξ-Me)}-[dN][dY][dW][dOrn][Orn]G[dOrn]WTIGS-OH) | < 0.1
CC[C@H](C)[C@H](NC(=O)[C@H](Cc1ccccc1)NC(=O)[C@H](Cc1c[nH]c2ccccc12)NC(=O)[C@@H](CCCN)NC(=O)CNC(=O)[C@H](CCCN)NC(=O)[C@@H](CCCN)NC(=O)[C@@H](Cc1c[nH]c2ccccc12)NC(=O)[C@@H](Cc1ccc(O)cc1)NC(=O)[C@@H](CO)NC(=O)CCCCCC(C)C)C(=O)N[C@@H](CC(N)=O)C(=O)NCC(=O)NCC(N)=O ({Octanoyl(7-Me)}-[dS][dY][dW][dOrn][Orn]G[dOrn]WFINGG-NH2) | 0.6
CC[C@H](C)[C@H](NC(=O)[C@H](CC(N)=O)NC(=O)[C@H](Cc1c[nH]c2ccccc12)NC(=O)[C@@H](CCCN)NC(=O)CNC(=O)[C@H](CCCN)NC(=O)[C@@H](CCCN)NC(=O)[C@@H](Cc1c[nH]c2ccccc12)NC(=O)[C@@H](Cc1ccc(O)cc1)NC(=O)[C@@H](CO)NC(=O)CCCCCC(C)C)C(=O)N[C@@H](CC(N)=O)C(=O)NCC(=O)NCC(N)=O ({Octanoyl(7-Me)}-[dS][dY][dW][dOrn][Orn]G[dOrn]WNINGG-NH2) | < 0.1
CC[C@H](C)[C@H](NC(=O)[C@@H](NC(=O)[C@H](Cc1c[nH]c2ccccc12)NC(=O)[C@@H](CCCN)NC(=O)CNC(=O)[C@H](CCCN)NC(=O)[C@@H](CCCN)NC(=O)[C@@H](Cc1c[nH]c2ccccc12)NC(=O)[C@@H](Cc1ccc(O)cc1)NC(=O)[C@@H](CO)NC(=O)CCCCCC(C)C)[C@@H](C)O)C(=O)N[C@@H](CC(N)=O)C(=O)NCC(=O)NCC(=O)O ({Octanoyl(7-Me)}-[dS][dY][dW][dOrn][Orn]G[dOrn]WTINGG-OH) | < 0.1
CC[C@H](C)[C@H](NC(=O)[C@@H](NC(=O)[C@H](Cc1c[nH]c2ccccc12)NC(=O)[C@@H](CCCN)NC(=O)CNC(=O)[C@H](CCCN)NC(=O)[C@@H](CCCN)NC(=O)[C@@H](Cc1c[nH]c2ccccc12)NC(=O)[C@@H](Cc1ccc(O)cc1)NC(=O)[C@@H](CO)NC(=O)CCCCCC(C)C)[C@@H](C)O)C(=O)N[C@@H](CC(N)=O)C(=O)NCC(=O)NCC(N)=O ({Octanoyl(7-Me)}-[dS][dY][dW][dOrn][Orn]G[dOrn]WTINGG-NH2) | < 0.1
